Results from different studies.
Lines come from different studies, so protocols differ.
Effect on: metabolic stability
Species: human

Structure (SMILES) | medium | concentration | half-life [min]
CCC(CC)COC(=O)[C@H](C)N[P@@](=O)(OC[C@@H]1C[C@@H](O)[C@H](n2cnc3c(N)ncnc32)O1)Oc1ccccc1 | liver microsomes | 1 µM | 0.67
COc1ccc([C@@H]2Sc3ccccc3N(CCN(C)C)C(=O)[C@@H]2OC(C)=O)cc1 | liver microsomes |  | 53.5
O=C(c1ccc(F)cc1)C1CCN(CCn2c(=O)[nH]c3ccccc3c2=O)CC1 | liver microsomes |  | 35.4
CSc1ncc(Br)c(C(=O)N[C@@H](CCC(=O)O)C(=O)N[C@@H](Cc2ccc3ccccc3c2)C(=O)N[C@@H](CC(C)C)C(=O)N[C@@H]2C[C@H]2c2ccccc2)n1 | plasma |  | 1900
CCOc1ccc2ccc(=O)oc2c1 | hepatocytes | 1 µM | 11.4
CC1(CN)CCN(c2cnc3c(Sc4ccncc4Cl)n[nH]c3n2)CC1 | liver microsomes |  | 36.7
CCOc1ccc(NC(C)=O)cc1 | liver microsomes |  | 67.1
O=c1ccc2ccc(O)cc2o1 | liver microsomes |  | 1.85
O=c1ccc2cc(O)ccc2o1 | liver microsomes | 20 µM | 63.5
CC(C)[N+](C)(CCOC(=O)C1c2ccccc2Oc2ccccc21)C(C)C | plasma |  | 25.8
O=C1CC[C@H](N2Cc3cc(N4CCN(CC5CCN(c6ccc([C@@H]7c8ccc(O)cc8CC[C@@H]7c7ccccc7)cc6)CC5)CC4)ccc3C2=O)C(=O)N1 | hepatocytes | 1 µM | 53.8
CCC(CC)COC(=O)[C@H](C)N[P@](=O)(OC[C@@H]1C[C@@H](O)[C@H](n2cnc3c(N)nc(F)nc32)O1)Oc1ccccc1 | liver microsomes | 1 µM | 1.42
CC(C)Oc1ccc(S(=O)(=O)c2ccc(Oc3cc(OCC(N)=O)c(C(=O)C(Cl)Cl)cc3[N+](=O)[O-])cc2)cc1 | liver microsomes | 20 µM | 46.7
O=c1ccc2ccc(O)cc2o1 | hepatocytes | 1 µM | 12.4
Nc1ncnc2c1ncn2[C@@H]1O[C@H](CO)C[C@H]1O | liver microsomes | 1 µM | 12.3
